E-sel inducer: E-selectin induction on HUVECs; P16581; HUVEC E-selectin immunofluorescence imaging; normalized: neutral wells 0, TNF-alpha wells 100; activation, % at 7.58 µM; 0.37% of 260,000 active;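 active = mean E-selectin-positive cell signal at least 10% of the positive control, reached in at least 60% of replicates, without over 20% cell loss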
Target sequence (P16581 whole entry, looked up): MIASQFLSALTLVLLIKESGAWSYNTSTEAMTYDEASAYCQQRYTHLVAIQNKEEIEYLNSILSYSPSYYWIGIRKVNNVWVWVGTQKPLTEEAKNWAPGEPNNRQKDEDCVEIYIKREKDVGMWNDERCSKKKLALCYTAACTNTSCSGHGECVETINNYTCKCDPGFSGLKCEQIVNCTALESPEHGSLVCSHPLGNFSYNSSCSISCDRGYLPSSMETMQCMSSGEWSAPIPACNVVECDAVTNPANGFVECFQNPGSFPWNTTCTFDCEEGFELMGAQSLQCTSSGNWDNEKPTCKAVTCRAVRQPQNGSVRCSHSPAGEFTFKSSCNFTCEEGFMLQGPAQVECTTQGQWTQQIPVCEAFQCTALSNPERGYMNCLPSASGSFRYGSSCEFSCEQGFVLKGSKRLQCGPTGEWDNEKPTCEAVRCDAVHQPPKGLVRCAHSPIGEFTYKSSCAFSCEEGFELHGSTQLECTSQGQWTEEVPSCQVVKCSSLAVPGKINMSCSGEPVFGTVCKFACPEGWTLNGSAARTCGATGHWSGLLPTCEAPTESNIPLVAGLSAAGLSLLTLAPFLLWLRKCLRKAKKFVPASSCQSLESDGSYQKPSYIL
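assay system = HUVEC, human umbilical vein endothelial cells | input = 3,000 HUVEC seeded per well | medium = EGM-2 growth medium on 0.1% gelatin-coated wells | dosing = one compound dose added by pin transfer | signal = immunofluorescence imaging | read-out basis = % PE-positive cells | control set = TNF-alpha, DMSO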
Hits are given with their value; . = inactive. Shown is part of a subset that was picked to be rich in hits.

SMILES | E-sel inducer
CC(C)C(C(=O)NC1CCCC1)N1CCN(c2ncccc2C#N)CC1 (configuration not stated) | .
N#C[C@H]1[C@@H](c2ccccc2)[C@@H](CO)N1C(=O)c1cccnc1 | .
CCCNC(=O)N1CC2(C1)CN(Cc1ccccn1)[C@@H](CO)c1c2c2ccc(OC)cc2n1C | .
Cc1ccc(S(=O)(=O)NCc2ccc3c(c2)cc(C)n3C)cc1 | 63.4
NS(=O)(=O)c1ccc(NC(=O)CN2C(=O)CCC2=O)cc1 | .
O=C(C[C@H]1CC[C@@H]2[C@H](COC[C@@H](O)CN2CC2CCOCC2)O1)NCC1CCCCC1 | .
C[C@@H](NC(=O)C[C@@H]1CC[C@H]2[C@@H](COc3ccc(NC(=O)C4CCOCC4)cc3C(=O)N2C)O1)c1ccccc1 | .
CC(=O)N(C)C[C@H]1Oc2ncc(C#CC(C)(C)O)cc2C(=O)N([C@@H](C)CO)C[C@@H]1C | .
O=C(Nc1cccc(Cl)c1)NC1CC2CCC1C2 (configuration not stated) | .
C[C@@H]1CN([C@H](C)CO)C(=O)Cc2cc(NC(=O)Cn3cnnn3)ccc2O[C@@H]1CN(C)Cc1ccc(Oc2ccccc2)cc1 | .
C[C@H]1CN([C@@H](C)CO)C(=O)c2cc(NC(=O)Cn3cnnn3)ccc2O[C@@H]1CN(C)Cc1ccc(Oc2ccccc2)cc1 | 47.9
C[C@H]1CN([C@@H](C)CO)C(=O)c2cccc(NC(=O)Nc3ccc(F)cc3)c2O[C@@H]1CN(C)Cc1ccncc1 | .
CO[C@@H]1CN(C)C(=O)c2ccc(NC(=O)C3CC3)cc2OC[C@H](C)N(C(=O)CN2CCOCC2)C[C@H]1C | .
C[C@@H]1CN([C@H](C)CO)C(=O)Cc2cc(NC(=O)NC3CCCCC3)ccc2O[C@H]1CN(C)Cc1ccc(-c2ccccc2)cc1 | .
C[C@@H]1CN([C@H](C)CO)C(=O)c2cc(NC(=O)Cn3cnnn3)ccc2O[C@H]1CN(C)S(=O)(=O)c1ccccc1 | 38.8
COc1ccc(/C=N/n2c(C)nc3ccccc3c2=O)cc1 | 31
C[C@H]1CN([C@@H](C)CO)C(=O)c2cc(NC(=O)NC3CCCCC3)ccc2O[C@H]1CN(C)C(=O)Nc1ccc2c(c1)OCO2 | .
COc1cc2nc(N3CCN(C(=O)C4COc5ccccc5O4)CC3)nc(N)c2cc1OC (configuration not stated) | 60.6
CCCN1[C@@H]2c3ccc(/C=C/c4ccccc4)c(=O)n3C[C@H]1[C@H](CO)[C@H]2C(=O)NCc1ccccn1 | .
O=C(NCC(F)(F)F)[C@H]1[C@H](CO)[C@H]2Cn3c(cccc3=O)[C@@H]1N2C(=O)C1CC1 | .
C[C@H](CO)N1C[C@H](C)[C@@H](CN(C)S(=O)(=O)c2ccc(F)cc2)OCCCC[C@H](C)Oc2ccc(NC(=O)Nc3ccccc3)cc2C1=O | .
C[C@H]1CN([C@@H](C)CO)C(=O)c2cc(NC(=O)CCC(F)(F)F)ccc2O[C@H]1CN(C)CC1CC1 | .
N#Cc1cccnc1N1CCN(C(=O)c2ccccc2)CC1 | .
C[C@@H]1CN([C@@H](C)CO)C(=O)c2cc(NS(=O)(=O)c3cccs3)ccc2O[C@H]1CN(C)Cc1ccc(-c2ccccc2)cc1 | .
C[C@H]1CN([C@@H](C)CO)C(=O)c2cccc(NC(=O)c3ccc(-c4nccs4)cc3)c2O[C@@H]1CN(C)Cc1ccc(Cl)c(Cl)c1 | 304
SMILES | E-sel inducer
O=C(C[C@@H]1C[C@H]2c3cc(NC(=O)Nc4ccc(C(F)(F)F)cc4)ccc3O[C@H]2[C@H](CO)O1)NCC1CC1 | .
COC(=O)c1sc2nc(SCc3cccc(Cl)c3)n(N)c(=O)c2c1C | .
Cc1ccc(N2C(=O)[C@@H]3C(c4cccnc4)=NO[C@@H]3C2=O)c(C)c1 | 31
COc1cccc(CNC(=O)c2cc3c(c(-c4cccc(-c5cccc(C#N)c5)c4)n2)[C@H](CCO)N(S(=O)C(C)(C)C)C3)c1 (some centres not stated) | 49
C[C@H](CO)N1C[C@H](C)[C@H](CN(C)S(=O)(=O)c2cn(C)cn2)Oc2ncc(C#Cc3ccc(F)cc3)cc2C1=O | .
CCCNC(=O)[C@H]1[C@H](CO)[C@H]2Cn3c(ccc(-c4cccc(OC)c4)c3=O)[C@H]2N1Cc1nccs1 | .
Cc1ccc(/C(=N/Nc2ncnc3ccccc23)C(=O)O)cc1 | 51
C[C@H]1CN([C@@H](C)CO)C(=O)c2cc(NC(=O)CCN3CCOCC3)ccc2O[C@@H]1CN(C)S(=O)(=O)c1cccs1 | .
CC1CCc2nc3ccc(S(=O)(=O)N4CCC(C(=O)O)CC4)cc3c(C(=O)O)c2C1 (configuration not stated) | .
C[C@H](CO)N1C[C@H](C)[C@H](CN(C)Cc2ccncc2)Oc2c(NC(=O)Nc3ccc(F)cc3)cccc2C1=O | 105.3
CO[C@H]1CN(C)C(=O)c2ccc(NC(=O)Nc3ccccc3F)cc2OC[C@@H](C)N(C)C[C@@H]1C | .
C[C@H]1CN([C@@H](C)CO)C(=O)c2cccc(NC(=O)C3CC3)c2O[C@H]1CN(C)Cc1ccccc1 | 27
CCCCN(C(=O)CCC(=O)Nc1cc(C)on1)C(C(=O)NC1CCCC1)c1ccc(F)cc1 (configuration not stated) | .
C[C@@H]1CN([C@H](C)CO)C(=O)c2cc(NC(=O)Cn3cnnn3)ccc2O[C@H]1CN(C)Cc1ccccc1 | .
CO[C@@H]1CN(C)C(=O)c2ccc(NC(=O)C3CC3)cc2OC[C@H](C)N(CC2CC2)C[C@H]1C | .
O=C(C[C@@H]1C=C[C@@H](NC(=O)NC2CCCCC2)[C@H](CO)O1)NCc1ccc(F)cc1 | .
COC(=O)C[C@@H]1CC[C@@H]2[C@@H](COc3ccc(NC(=O)c4ccccc4OC)cc3C(=O)N2C)O1 | .
CNC(=O)C[C@H]1CC[C@@H]2[C@H](COc3ccc(NC(=O)c4cc(F)cc(F)c4)cc3C(=O)N2C)O1 | .
COc1cccc(-c2ccc(C3[C@@H]4CN(S(=O)(=O)c5cn(C)cn5)C[C@H]3N4)cc2)c1 (some centres not stated) | .
COc1ccc(CNC(=O)N(C)C[C@H]2OCc3ccccc3-c3c(n(C)c4ccccc34)C(=O)N([C@H](C)CO)C[C@H]2C)cc1 | .
Cc1ccccc1-c1cnc2c(c1)C(=O)N([C@@H](C)CO)C[C@@H](C)[C@H](CN(C)C(=O)c1ccccc1)O2 | .
CC(=O)N(C)C[C@H]1Oc2cc(C#Cc3ccccn3)ccc2S(=O)(=O)N([C@H](C)CO)C[C@H]1C | .
O=C(C[C@H]1C[C@H]2c3cc(NC(=O)Nc4ccccc4F)ccc3O[C@H]2[C@H](CO)O1)NCc1ccncc1 | .
C[C@H](CO)N1C[C@H](C)[C@H](CN(C)Cc2ccccc2)Oc2ccc(NC(=O)Cc3cn(C)c4ccccc34)cc2CC1=O | .
CC(C)NC(=O)N(C)C[C@@H]1Oc2c(NC(=O)Nc3cccc4ccccc34)cccc2C(=O)N([C@H](C)CO)C[C@H]1C | .
SMILES | E-sel inducer
O=C(O)C[C@H]1CC[C@H](NC(=O)Nc2cc(F)ccc2F)[C@@H](CO)O1 | .
C[C@H](CO)N1C[C@H](C)[C@H](CN(C)Cc2ccc3c(c2)OCO3)Oc2ccc(NC(=O)Cc3cn(C)c4ccccc34)cc2C1=O | 43
C[C@H]1CN([C@@H](C)CO)C(=O)c2cccc(NS(=O)(=O)c3ccc(Cl)cc3)c2O[C@H]1CN(C)S(C)(=O)=O | .
C[C@H](CO)N1C[C@H](C)[C@@H](CN(C)C(=O)Nc2ccccc2)Oc2ccc(NC(=O)Nc3ccccc3)cc2CC1=O | .
Cc1cc(C)c(C(=O)N(C)CC2CCCN(CCc3ccccc3F)C2)o1 (configuration not stated) | .
C[C@@H]1CN([C@@H](C)CO)C(=O)Cc2cc(NC(=O)Cn3cnnn3)ccc2O[C@H]1CN(C)Cc1ccc(Oc2ccccc2)cc1 | 282.9
C[C@@H]1CN([C@H](C)CO)C(=O)c2cccc(NC(=O)C3CC3)c2O[C@@H]1CN(C)Cc1ccncc1 | .
CO[C@@H]1CN(C)C(=O)c2cc(NC(=O)Nc3c(C)noc3C)ccc2OC[C@@H](C)N(CCC(F)(F)F)C[C@H]1C | .

Source: PubChem BioAssay (Broad Institute)
